Tests used:
[1] = biological target: Insulin-like growth factor 2 receptor ([…], cation-independent mannose-6-phosphate receptor, CI-MPR; hIGF-IIR) (Homo sapiens, UniProt P11717); assay: Binding affinity to CI-M6PR
How it was run: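 Competitive displacement ELISA: biotinylated CI-M6PR bound to pentamannose 6-phosphate adsorbed on microtiter wells, challenged with increasing analog concentrations. Remaining bound receptor detected with streptavidin/peroxidase and o-phenylenediamine substrate by optical density. IC50 taken from dose-inhibition curves. Mean of triplicates from one experiment, confirmed in two further experiments.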

[2] = Cytotoxicity against human fibroblast up to 100 uM after 4 days by MTT assay; type: cell-based; details: 96 h
How it was run: (§1)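 Human fibroblasts, MCF7 and MDA-MB-231 cells exposed in culture medium for 4 days to increasing concentrations up to 100 µM, with untreated controls. Proliferation read by MTT assay. Triplicates from one experiment, confirmed in two further experiments.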

MCF7 = assay: Cytotoxicity against human MCF7 cells up to 100 uM by MTT assay; type: cell-based; how it was run: as §1
Serum = assay: Stability in human serum after 2 days; type: ADME, cell-free; details: 48 h
How it was run: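 Analogs incubated 2 days at 37 °C with 75% human serum or without serum. Residual capacity to inhibit biotinylated CI-M6PR binding to plate-adsorbed pentamannose 6-phosphate was then assayed. Result expressed relative to day-0 controls with or without serum, set as 100%. Mean ± standard deviations of triplicates, confirmed in two further experiments.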

MDA-MB-231 = assay: Cytotoxicity against human MDA-MB-231 cells up to 100 uM by MTT assay; type: cell-based; how it was run: as §1

Chain of UniProt P11717 (P11717 whole entry, looked up): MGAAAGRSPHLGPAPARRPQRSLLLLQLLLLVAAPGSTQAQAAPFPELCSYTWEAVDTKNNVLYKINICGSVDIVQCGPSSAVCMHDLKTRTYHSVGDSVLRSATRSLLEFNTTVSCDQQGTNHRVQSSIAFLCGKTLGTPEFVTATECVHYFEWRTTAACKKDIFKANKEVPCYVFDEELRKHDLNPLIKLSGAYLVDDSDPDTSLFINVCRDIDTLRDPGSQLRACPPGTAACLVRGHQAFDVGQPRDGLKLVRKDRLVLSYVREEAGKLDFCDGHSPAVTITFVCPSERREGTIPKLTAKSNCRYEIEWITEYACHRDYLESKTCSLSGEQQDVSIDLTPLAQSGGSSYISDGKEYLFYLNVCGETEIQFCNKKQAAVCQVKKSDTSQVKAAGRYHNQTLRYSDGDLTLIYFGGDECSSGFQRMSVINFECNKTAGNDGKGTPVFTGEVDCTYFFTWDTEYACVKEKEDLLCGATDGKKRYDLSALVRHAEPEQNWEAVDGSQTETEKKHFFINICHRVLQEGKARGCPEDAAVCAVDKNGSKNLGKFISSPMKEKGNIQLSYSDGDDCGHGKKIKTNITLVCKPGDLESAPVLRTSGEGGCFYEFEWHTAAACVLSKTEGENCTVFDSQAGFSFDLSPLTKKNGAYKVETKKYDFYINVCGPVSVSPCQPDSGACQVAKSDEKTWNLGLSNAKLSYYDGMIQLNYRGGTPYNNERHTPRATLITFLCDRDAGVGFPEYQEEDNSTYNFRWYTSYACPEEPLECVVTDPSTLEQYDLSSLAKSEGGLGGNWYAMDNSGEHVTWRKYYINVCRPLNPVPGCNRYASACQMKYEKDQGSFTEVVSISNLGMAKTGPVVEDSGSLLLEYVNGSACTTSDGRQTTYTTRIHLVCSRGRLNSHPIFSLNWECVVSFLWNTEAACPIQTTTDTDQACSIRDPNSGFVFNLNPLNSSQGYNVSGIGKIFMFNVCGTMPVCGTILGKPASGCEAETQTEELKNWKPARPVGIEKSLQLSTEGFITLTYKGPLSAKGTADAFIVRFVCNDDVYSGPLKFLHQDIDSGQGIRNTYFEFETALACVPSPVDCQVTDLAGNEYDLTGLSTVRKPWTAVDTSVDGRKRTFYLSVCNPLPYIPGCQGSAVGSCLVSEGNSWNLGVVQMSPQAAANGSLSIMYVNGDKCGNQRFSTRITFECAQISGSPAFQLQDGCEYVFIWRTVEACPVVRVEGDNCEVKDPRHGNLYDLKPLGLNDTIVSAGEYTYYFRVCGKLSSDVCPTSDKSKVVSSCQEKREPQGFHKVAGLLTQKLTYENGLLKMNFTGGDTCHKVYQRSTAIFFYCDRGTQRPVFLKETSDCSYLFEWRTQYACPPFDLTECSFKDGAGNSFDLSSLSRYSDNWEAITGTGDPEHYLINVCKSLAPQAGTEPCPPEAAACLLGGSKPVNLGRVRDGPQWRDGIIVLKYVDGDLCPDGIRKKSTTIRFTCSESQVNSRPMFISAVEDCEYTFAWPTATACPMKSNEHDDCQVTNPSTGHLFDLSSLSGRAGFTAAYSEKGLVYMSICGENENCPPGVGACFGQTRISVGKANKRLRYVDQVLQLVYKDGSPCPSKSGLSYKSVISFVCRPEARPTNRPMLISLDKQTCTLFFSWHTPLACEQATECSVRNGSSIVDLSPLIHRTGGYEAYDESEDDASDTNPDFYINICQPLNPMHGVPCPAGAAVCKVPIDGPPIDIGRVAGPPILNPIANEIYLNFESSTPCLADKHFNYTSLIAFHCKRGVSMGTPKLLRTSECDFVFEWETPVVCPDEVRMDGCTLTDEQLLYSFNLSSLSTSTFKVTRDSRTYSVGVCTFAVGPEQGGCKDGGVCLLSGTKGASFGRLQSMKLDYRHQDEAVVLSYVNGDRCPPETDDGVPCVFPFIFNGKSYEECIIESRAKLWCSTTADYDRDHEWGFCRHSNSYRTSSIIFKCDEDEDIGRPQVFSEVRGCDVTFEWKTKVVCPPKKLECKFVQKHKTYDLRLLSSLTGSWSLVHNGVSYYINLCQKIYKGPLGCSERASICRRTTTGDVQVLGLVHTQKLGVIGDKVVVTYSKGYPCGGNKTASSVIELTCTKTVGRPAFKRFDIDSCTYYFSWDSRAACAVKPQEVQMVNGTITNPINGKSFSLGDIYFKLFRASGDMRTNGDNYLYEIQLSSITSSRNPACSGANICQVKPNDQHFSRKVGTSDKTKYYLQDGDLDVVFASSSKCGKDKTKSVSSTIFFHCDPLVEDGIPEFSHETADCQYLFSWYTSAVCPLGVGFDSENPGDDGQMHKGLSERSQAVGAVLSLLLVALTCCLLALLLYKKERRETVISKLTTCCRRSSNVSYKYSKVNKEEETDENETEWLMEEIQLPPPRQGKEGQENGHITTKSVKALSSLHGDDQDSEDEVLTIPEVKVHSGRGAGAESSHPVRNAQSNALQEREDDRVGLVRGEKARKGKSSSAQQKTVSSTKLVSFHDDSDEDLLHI

Compound	IC50 [1]	Activity [2]	Activity (MCF7)	Stability (Serum)	Activity (MDA-MB-231)
O=P(O)(O)OC[C@H]1OC(O)[C@@H](O)[C@@H](O)[C@@H]1O (stereo partly specified)	23 µM				
CO[C@H]1O[C@H](CCS(=O)(=O)[O-])[C@@H](O)[C@H](O)[C@@H]1O.[Na+]	150 µM	Not Active	Not Active	Stable	Not Active
CO[C@H]1O[C@H](/C=C/P(=O)([O-])[O-])[C@@H](O)[C@H](O)[C@@H]1O.[Na+].[Na+]	22 µM	Not Active	Not Active	Stable	Not Active
CO[C@H]1O[C@H](/C=C/S(=O)(=O)[O-])[C@@H](O)[C@H](O)[C@@H]1O.[Na+]	71 µM	Not Active	Not Active	Stable	Not Active

Reference: ChEMBL document CHEMBL1152259, “Synthesis of new sulfonate and phosphonate derivatives for cation-independent mannose 6-phosphate receptor targeting” (Bioorg Med Chem Lett, 2008)
